Measured values published in article PMC2966122 (The Journal of Biological Chemistry, 2010).
Blank lines part the entries; values can stand above or below the molecule they belong to.

Tests used:
Fluorescence anisotropy = assay type: binding; settings: for Affinity for 3-sialylated galactosides: probes 6–9 (6–8 for Xenopus); for Affinity for 3-sialylated galactosides / Affinity for GlcNAcβ1–3-substituted galactosides: relative to human wild type galectin-3; for Affinity for GlcNAcβ1–3-substituted galactosides: probes 9–15; for Binding to glycans where LacNAc or Galβ1–3GlcNAc is likely in site C-D: e.g. probes 2, 3, 7 and 8
Summary of the method: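 Equilibrium fluorescence anisotropy with 0.1 μM fluorescein-tagged saccharide probe (15 probes) titrated with 0.05–80 μM lactose-freed galectin. Read at room temperature and after incubation on ice (about 4 °C), ex 485/em 520 nm. Kd derived from the binding curve using probe-alone (A0) and saturated (Amax) anisotropy, with Amax extrapolated for partial curves. Not detected if anisotropy stayed ≤50 mA at 50 μM galectin.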

[1] = Glycan array binding of FITC-labeled galectins; settings: for Affinity for sialylated (and sulfated) galactosides on the array: site B; for Glycans bound on the array (overall): all glycans of the array; for Glycans bound on the array: 200 μg/ml galectin
Summary of the method: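 The printed array carries 406 glycans, six spots each, on NHS-activated glass. FITC-galectins at 200 μg/ml in Tris-buffered saline pH 7.4 (2 mM CaCl2, 2 mM MgCl2, 1% BSA, 0.05% Tween 20) were incubated 60 min at room temperature in the dark under a coverslip, then washed and dried. Slides were scanned at 488 nm and read as RFU (ceiling 40,000). Highest and lowest spots were dropped and the remaining four averaged.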

SKBR3 cells = experiment: Localization of EGFP-galectin-3 and mutants in transfected cells; assay type: cell-based, human; settings: EGFP fusion protein; for Entry into vesicles: stably transfected
Summary of the method: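 SKBR3 breast cancer cells were Lipofectamine-transfected with pEGFP-C1 EGFP-galectin-3 constructs and grown in RPMI 1640/10% FBS with 1 mg/ml G418 for ≥2 weeks to obtain stable lines. Cells were grown 1–2 days on coverslips, fixed in 4% paraformaldehyde, mounted with DAPI and viewed by epifluorescence microscopy. Fluorescent vesicles (dots) per cell were counted in 300 cells per construct.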

[2] = tested on: N-Ras to K-Ras activation; settings: cited from earlier work
[3] = tested on: intracellular anti-apoptotic effect; settings: cited from earlier work
TNFα-primed neutrophils = experiment: NADPH oxidase activation of TNFα-primed neutrophils; assay type: cell-based, human; settings: for Activation of primed neutrophils (release of oxygen radicals): dose response relative to wild type galectin-3 run in parallel, up to 3.5 μM
Summary of the method: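 Human neutrophils (1 × 10^7/ml) were primed 20 min at 37 °C with TNFα 10 ng/ml. Tubes held 10^6 cells and were equilibrated 5 min at 37 °C before galectin was added. Chemiluminescence was recorded continuously. Extracellular superoxide was read with HRP (4 units) plus isoluminol (6 × 10^-5 M). Intracellular ROS was read with SOD (50 units), catalase (2000 units) and luminol (2 × 10^-5 M). Peak responses were normalized to the parallel 3.5 μM wild-type peak.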

neutrophils [4] = experiment: Galectin binding to neutrophils; assay type: cell-based, human; settings: FITC-labeled galectin 40 μg/ml
Summary of the method: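 Human blood neutrophils from buffy coats (dextran sedimentation, Ficoll-Paque) were pretreated at 37 °C with or without TNFα, or held at 4 °C without it. They were then incubated 1 h at 4 or 37 °C with FITC-galectin (40 μg/ml) and washed twice in PBS/0.02% NaN3/EDTA. Flow cytometry gave geometric mean fluorescence from three neutrophil batches (mean, S.E.), with paired one-tailed t tests.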

neutrophils [5] = settings: cited from earlier work
[6] = cited from earlier work
MDCK cells = settings: EGFP fusion protein in MDCK cells; cited from earlier work
Shigella bacteria = settings: cited from earlier work
[7] = cited from earlier work; remark: listed apart in the source
[8] = cited from earlier work; remark: listed apart in the source
[9] = compared with human galectin-3; cited from earlier work

Molecule: A146Q: Human galectin-3 point mutant in site B, Ala-146 to Gln
Affinity for 3-sialylated galactosides (Fluorescence anisotropy): slightly reduced affinity | Affinity for GlcNAcβ1–3-substituted galactosides (Fluorescence anisotropy): retained affinity, albeit lower | Affinity for glycans with GalNAcα in site B on the array ([1]; but not those with Galα (blood group B type)): selective loss of affinity

Molecule: G182A: Human galectin-3 point mutant near site C, Gly-182 to Ala
Entry into vesicles (SKBR3 cells): much fewer in number per cell | Induction of a shift from N-Ras to K-Ras activation [2]: lost | Intracellular anti-apoptotic effect [3]: lost | Binding to Galβ1–3GlcNAc containing glycans on the array ([1]; relative to wild type): preferentially, although not exclusively, lost binding

Molecule: K176L/N180T: Human galectin-3 double mutant obtained by a mistake in primer design
Affinity for some of the longer GlcNAcβ-extended galactosides (Fluorescence anisotropy; compared with K176L): slightly increased affinity | Concentration inducing significant neutrophil activation (TNFα-primed neutrophils; TNFα-primed neutrophils): ≤ 0.2 µM | Activation of primed neutrophils (release of oxygen radicals) (TNFα-primed neutrophils): clearly increased potency

Molecule: K176L: Human galectin-3 point mutant in site B, Lys-176 to Leu
Affinity for 3-sialylated galactosides (Fluorescence anisotropy): lost affinity | Affinity for GlcNAcβ1–3-substituted galactosides (Fluorescence anisotropy): significantly better than wild type galectin-3 | Affinity for sialylated (and sulfated) galactosides on the array ([1]; relative to wild type): lost affinity | Binding to primed and non-primed neutrophils (neutrophils [4]): about equally well | Increase in binding after TNFα priming (neutrophils [4]): 30–50% | Activation of primed neutrophils (release of oxygen radicals) (TNFα-primed neutrophils): clearly increased potency

B1: Rat galectin-3: Rat galectin-3 orthologue, not available for study here; literature data (protein, UniProt P08699 2-262, looked up)
Galectin-3: ADGFSLNDALAGSGNPNPQGWPGAWGNQPGAGGYPGASYPGAYPGQAPPGGYPGQAPPSAYPGPTGPSAYPGPTAPGAYPGPTAPGAFPGQPGGPGAYPSAPGAYPSAPGAYPATGPFGAPTGPLTVPYDMPLPGGVMPRMLITIIGTVKPNANSITLNFKKGNDIAFHFNPRFNENNRRVIVCNTKQDNNWGREERQSAFPFESGKPFKIQVLVEADHFKVAVNDVHLLQYNHRMKNLREISQLGIIGDITLTSASHAMI
Lower affinity for NeuAcα2–3Lac [9]: ~5 fold

B2: Mouse galectin-3: Recombinant mouse galectin-3 orthologue (protein, UniProt P16110 2-264, looked up)
Galectin-3: ADSFSLNDALAGSGNPNPQGYPGAWGNQPGAGGYPGAAYPGAYPGQAPPGAYPGQAPPGAYPGQAPPSAYPGPTAPGAYPGPTAPGAYPGQPAPGAFPGQPGAPGAYPQCSGGYPAAGPYGVPAGPLTVPYDLPLPGGVMPRMLITIMGTVKPNANRIVLDFRRGNDVAFHFNPRFNENNRRVIVCNTKQDNNWGKEERQSAFPFESGKPFKIQVLVEADHFKVAVNDAHLLQYNHRMKNLREISQLGISGDITLTSANHAMI
Affinity for GlcNAcβ1–3-substituted galactosides (Fluorescence anisotropy): lower affinity for all the saccharide probes tested and most significantly for the ones extended by GlcNAcβ | Affinity for all the saccharide probes tested (Fluorescence anisotropy; relative to human galectin-3): lower affinity

Further lines, with some results ahead:

Affinity for sialylated (and sulfated) galactosides on the array ([1]; relative to wild type): lost affinity
Molecule: R144S: Human galectin-3 point mutant in site B, Arg-144 to Ser
Affinity for the GalNAcα extended galactoside (Fluorescence anisotropy; probe 5 (A-tetrasaccharide), relative to wild type): increased affinity | Affinity for 3-sialylated galactosides (Fluorescence anisotropy): lost affinity | Affinity for GlcNAcβ1–3-substituted galactosides (Fluorescence anisotropy): lost affinity

Binding to glycans where LacNAc or Galβ1–3GlcNAc is likely in site C-D (Fluorescence anisotropy): lost binding | Glycans bound on the array (overall) [1]: bound a few more glycans | Background binding, maximum ([1]; remaining 227 glycans not expected to bind galectins): 2674 RFU
Molecule: R186I: Human galectin-3 mutant replacing Arg-186 with Ile, as found in galectin-8N
Affinity for glycans with Lac in site C-D (Fluorescence anisotropy; relative to wild type): retained reduced affinity

Binding to glycans where LacNAc or Galβ1–3GlcNAc is likely in site C-D (Fluorescence anisotropy): lost binding | Glycans bound on the array (overall) [1]: bound only one glycan
Molecule: R186S: Human galectin-3 mutant replacing Arg-186 with Ser (site D)
Ability to promote the phagocytosis of apoptotic cells by neutrophils (neutrophils [5]): lost | Entry into vesicles (SKBR3 cells): not visible in vesicles | Ability to bind human serum glycoproteins [6]: completely lost the ability to bind human serum glycoproteins | Vesicle entry and apical targeting of glycoproteins (MDCK cells): did not enter vesicles and did not direct apical targeting of glycoproteins | Affinity for glycans with Lac in site C-D (Fluorescence anisotropy; relative to wild type): retained reduced affinity | Binding to primed and non-primed neutrophils (neutrophils [4]): did not bind any of the neutrophil preparations | Accumulation around invading Shigella bacteria (Shigella bacteria): did not accumulate around invading Shigella bacteria

Binding of galactosides with 3-linked N-glycoloyl neuraminic acid (NeuGc) ([1]; compared with NeuAc): equally well | Glycans bound on the array ([1]; glycans with a LacNAc available for binding in site C-D): 45 of 94 | Glycans bound on the array ([1]; glycans with available Galβ1–3GlcNAc): 15 of 36 | Glycans bound on the array ([1]; glycans with only Galβ1–3GalNAc available): did not bind at all | Glycans bound on the array ([1]; glycans with only lactose available): 6 of 24
Molecule: wild type galectin-3: Recombinant human galectin-3 produced in E. coli; expressed as EGFP fusion in SKBR3 cells
Entry into vesicles (SKBR3 cells): entered vesicles in some of the cells | Cells with dots (galectin containing vesicles) (SKBR3 cells; depending on how confluent the cells were): 15–30 % of cells | Enhancement of binding affinity by addition of GalNAcα1–3 or Galα1–3 [7]: 10–25 fold | Affinity for Galβ1–3GalNAc lower than for LacNAc [8]: 10–50 fold | Binding to primed and non-primed neutrophils (neutrophils [4]): about equally well | Increase in binding after TNFα priming (neutrophils [4]): 30–50%
